High-throughput results deposited in PubChem by several laboratories.
HSF1 inh = HSF1 inhibitors in luciferase reporter cells, primary screen, cell-based, NIH3T3, luminescence; NIH3T3-HGL HSE-luciferase, MG132-induced, luminescence 8 h; stronger effect = lower value; activity change, negative = inhibition, % at 7.5 µM (by protocol); 300,000 tested, 0.77% active; AID 2098, 2009;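 active = more than half of replicate wells show activity change below -50%, luminescence cut by over half; inconclusive = some wells, but at most half, below -50%; inactive = no replicate well below -50%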;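 also: luciferase reports HSF-1 transcriptional activity via heat shock element; 0% = median of DMSO wells and -100% = zero luminescence signal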
Hep lipid drop = inhibitors of hepatocyte lipid droplet formation, primary screen, imaging, high-throughput imaging, BODIPY stain. 240,000 tested, 0.4% active. inhibition, % at 6.5 µM. AID 1656, 2009. AML12 mouse hepatocytes, oleate lipid droplets;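 active = lipid droplet intensity inhibited by at least 50%, with more than 500 cells counted; inconclusive = wells with under 300 cells, treated as cytotoxic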
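Technique: fluorescence imaging, 20x objective, two fields per well / Assay system: AML12 hepatocytes (mouse) / Measure: % inhibition of lipid droplet signal / Doses: 6.5 µM single-point dosing / Incubation: overnight exposure / Reagent: 100 µM oleic acid challenge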
CHT PAM = CHT positive allosteric modulators, primary screen, cell-based, membrane potential dye, choline EC20 | High affinity choline transporter 1 (Homo sapiens), Q9GZV3 | CHT-expressing cells; stronger effect = higher value; LV-AA mutant CHT in HEK293 cells | 310,000 tested, 0.49% active | B-score at 10 µM | AID 488977, 2010;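 active = initial fluorescence not abnormally high and integrated response B-score, plate-corrected, over 3 SD above library mean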
PHOSPHO1 inh = PubChem AID 1565. Phosphoethanolamine/phosphocholine phosphatase (Homo sapiens), Q8TCT1. inhibition, % at 13.3 µM. recombinant PHOSPHO1, absorbance phosphatase assay. 290,000 tested, 1.1% active; in the data active = inhibition above about 60%
Target sequence (Q8TCT1 whole entry, looked up): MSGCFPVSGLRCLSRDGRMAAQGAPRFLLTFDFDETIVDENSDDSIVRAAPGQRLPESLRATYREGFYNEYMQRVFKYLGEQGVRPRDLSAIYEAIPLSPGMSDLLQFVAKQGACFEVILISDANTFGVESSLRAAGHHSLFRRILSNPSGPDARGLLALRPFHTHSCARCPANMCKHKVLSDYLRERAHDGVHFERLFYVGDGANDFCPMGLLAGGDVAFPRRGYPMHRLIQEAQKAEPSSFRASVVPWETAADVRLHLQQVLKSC
HSF-1 act = HSF-1 activators, primary screen, NIH3T3-HGL cells, MG132 stress, luminescence, single point; NIH3T3-HGL HSF-1 luciferase reporter, 8 h; 100% = twice DMSO control signal; activation, % at 9 µM; 300,000 tested, 1.7% active;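 active = mean replicate activation of at least 50% with a set share of replicates each reaching 50%; inconclusive = only one of those two conditions met; inactive = mean below 50% and too few replicates reaching it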;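 also: 0% = median of the neutral control wells and 100% = twice that signal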
CHT inh = inhibitors of human choline transporter CHT | 310,000 tested, 0.86% active | CHT-expressing cells, membrane potential dye, choline response; stronger effect = lower value | AID 488975, 2010 | B-score at 10 µM | High affinity choline transporter 1 (Homo sapiens), Q9GZV3;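 active = B-score over 3 SD under the library average, and starting fluorescence ratio not unusually high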;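 also: choline stimulus applied at its EC90 after an EC20 pre-addition; B-score computed on integrated fluorescence ratio after choline addition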
Starred values were filed as active, the others as inactive; i = inactive; ? = inconclusive; nt = not tested or not shown. Hits are enriched below; roughly 4.9% of the tested compounds scored in any of these assays.

SMILES	HSF1 inh	Hep lipid drop	CHT PAM	PHOSPHO1 inh	HSF-1 act	CHT inh
CCC1=[N+](CC(=O)c2ccc(Br)cc2)CCn2c(C)ccc21	8.5	-22.6	i	-118.2	25.4	i
Cc1ccc2nc(NC(=O)CSc3nnc(C)c(=O)n3N)sc2c1	9.2	-0.9	i	3.9	17.8	i
Cc1[nH]n(-c2ccccc2)c(=O)c1Sc1ccc(Cl)cc1	-39.4	nt	i	26.3	-51.1	i
CCOC(=O)N1CCN(C(=O)CCCCCn2c(=S)[nH]c3ccsc3c2=O)CC1	-5.6	-13.1	i	-15.8	4.2	i
Cc1cc(Cl)cc(Br)c1OCCNCC(C)O (configuration not stated)	-4.1	-3.9	i	20.3	0.5	i
CC(=O)NS(=O)(=O)c1ccc(N=c2ssc3c2-c2cc(C)ccc2NC3(C)C)cc1	-0.5	12.4	i	-4.0	15.3	i
CCOC(=O)c1cnc2c(-c3ccccc3)c(C)nn2c1N	-1.4	2.7	i	22.6	12.0	i
Cc1ccc(NC(=O)CCn2c(=O)oc3ccccc32)cc1	0.3	nt	i	18.5	15.1	i
COc1cc(NC(=O)CN2CCN(c3ccccc3F)CC2)cc(OC)c1	nt	13.7	i	-18.5	nt	i
O=S(=O)(NCc1ccccc1)c1cccs1	-1.9	-21.0	i	7.2	-9.4	i
N#CC1(NC(=O)COC(=O)Cn2[nH]c(=O)c3ccccc3c2=O)CCCCC1	-6.3	nt	i	nt	-11.3	i
Cc1ccsc1/C=C1/SC(N2CC(C)OC(C)C2)=NC1=O (configuration not stated)	24.7	2.5	i	-9.3	51.5*	i
Cc1ccc(-c2c(C#N)c(N)nc3c2CCCC3)o1	-3.0	9.2	i	-7.9	6.1	i
Cc1c(NC(=S)NC(NC(=O)C(C)(C)C)C(Cl)(Cl)Cl)c(=O)n(-c2ccccc2)n1C (configuration not stated)	5.9	-0.3	i	-0.2	-5.2	i
Cn1c(N)c(C(=O)c2cc(-c3ccccc3)nc3ccccc23)c(=O)n(C)c1=O	-4.1	-9.4	i	-43.0	-7.2	i
Cc1ccc2cc(NC(=O)c3cccc(F)c3)ccc2n1	42.7	3.3	i	17.1	35.6	i
O=C(COC(=O)CCC(=O)c1cccs1)NCc1cccs1	-3.3	9.3	i	28.5	-4.8	i
Clc1c(-c2ccccc2)nnn1-c1ccccc1	40.8	31.2	i	2.1	75.4*	i
Cc1cc2nc3ccc(=[N+](C)C)cc-3sc2cc1N	43.6	-12.0	nt	3.1	57.8*	nt
Cc1cc2nc3c(=O)[nH]c(=O)[nH]c3nc2c([N+](=O)[O-])c1N	nt	2.6	nt	6.5	nt	nt
CCc1nnc(NC(=O)C2Cc3ccccc3CN2S(=O)(=O)c2cccs2)s1 (configuration not stated)	43.3	-22.9	i	31.3	83.9*	i
CC1Cc2ccccc2N1C(=O)COC(=O)c1ccc(S(=O)(=O)N(C)C)cc1 (configuration not stated)	-77.5*	nt	i	31.9	-81.9	i
Cc1c(-c2ccc(Br)cc2)nc2ccccn12	26.1	-14.5	i	8.6	51.5*	i
O=C(COc1ccc(S(=O)(=O)N2CCOCC2)cc1Cl)NCCN1CCOCC1	-10.7	-2.8	i	27.0	-1.6	i
Cc1nc(/C=C/c2ccccc2)[nH]c(=O)c1-c1ccccc1	7.7	-0.1	i	-9.3	23.8	i
SMILES	HSF1 inh	Hep lipid drop	CHT PAM	PHOSPHO1 inh	HSF-1 act	CHT inh
COc1cccc2c1C(=O)c1c(O)c3c(c(O)c1C2=O)C[C@@](O)(C(=O)CO)C[C@@H]3O[C@H]1C[C@H](N)[C@@H](O)[C@H](C)O1	-74.6*	nt	i	nt	-72.5	i
Cc1cc(=O)oc2c(C)c(OC(C)C(=O)NCCCN3CCOCC3)ccc12 (configuration not stated)	-68.8*	13.2	i	64.0*	-75.7	i
CC(=O)N1CCc2cc(S(=O)(=O)N3CCCCCC3)ccc21	-14.8	-4.5	i	27.6	-32.7	i
Oc1ccc(N=Nc2ccccc2C(F)(F)F)c2cccnc12	-65.8*	2.9	i	24.1	-71.8	i
CCOc1ccccc1C(=O)OCC(=O)Nc1nnc(-c2ccccc2)o1	-0.1	nt	i	nt	-5.9	i
COc1ccc(C(C)(C)C)cc1NC(=O)CCNC(=O)c1ccco1	-3.7	12.0	i	19.4	-4.5	i
Cc1cc(C(=O)NCCC2=CCCCC2)c(C)o1	32.7	-5.6	i	-15.6	60.1*	i
CC(C)(C)C(=O)Nc1sc2c(c1C#N)CCN(Cc1ccccc1)C2	17.7	-9.7	i	-5.6	57.2*	i
COc1cc2c(cc1OC)C(C)N(Cc1ccc3c(c1)OCO3)CC2 (configuration not stated)	13.7	-1.4	i	11.8	38.9	i
CCCS/C(N)=N/N=C/c1cc(C)ccc1O	31.7	9.1	i	3.2	59.6*	i
CCOc1ccc(N=c2scc(-c3ccccc3)n2CCO)cc1	7.5	9.8	i	97.6*	26.9	i
COC(=O)C1=NN(c2ccc(C)cc2)C2(S1)SC(C(C)=O)=C(C)N2c1ccccc1 (configuration not stated)	2.2	-4.1	i	63.7*	8.0	i
Cc1ccc(OCC(=O)N2CCN(S(C)(=O)=O)CC2)cc1	-8.5	-16.8	i	18.8	-17.8	i
Cn1c(=O)c(C(=O)COC(=O)c2cc(-c3ccco3)nc3ccccc23)c(N)n(CC2CC2)c1=O	4.3	16.0	i	-23.4	5.1	-5.55*
CCOC(=O)C1=C(CSc2nc3c(cc2C#N)CN(C)CC3)OC(N)=C(C#N)C1c1ccncc1 (configuration not stated)	-3.7	-3.1	i	-0.3	-22.5	i
O=[N+]([O-])c1ccc(Sc2n[nH]c(-c3ccc(Cl)cc3Cl)n2)nc1	-4.0	nt	i	67.3*	-5.3	i
O=C(CSc1nncs1)NC(=O)NCc1ccco1	-0.6	-4.7	i	24.9	-1.2	i
CCOc1ccc(CNS(=O)(=O)c2cc(-c3cc(C)no3)ccc2OC)cc1OC	-0.2	-2.1	i	12.1	-4.7	i
O=C(CSc1ncc(-c2ccc(F)cc2)[nH]1)NCc1ccco1	8.5	nt	i	74.0*	30.2	i
Cc1ccc(-c2nc(NC(=O)c3nn(C)cc3[N+](=O)[O-])sc2C)cc1C	-83.9*	7.1	i	2.6	-83.6	i
CC(C)Nc1nc(Oc2ccc(Cl)cc2)cc(C(F)(F)F)n1	-3.7	nt	i	15.8	1.4	i
O=C1CCC(=O)N1CNc1ccccn1	-70.3*	-3.5	i	-4.0	-76.6	i
